{"source": "ChEMBL document CHEMBL1147230", "about": "“Novel oxylipin metabolites from the brown alga Eisenia bicyclis” (2003)", "format_in_all_cases": "functional", "key": {"Staphylococcus aureus [1]": {"test_system": "Staphylococcus aureus", "test": "Antibacterial activity against Staphylococcus aureus after 12 hrs", "method_in_brief": "(§1)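 Paper disk diffusion: 0.1 mg sample loaded per disk, incubated in bouillon culture medium at 37 °C for 12 h, then inhibition zone diameter measured. Activity expressed relative to vancomycin standard (0.1 mg per disk).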"}, "Bacillus subtilis [2]": {"test_system": "Bacillus subtilis", "test": "Antibacterial activity against Bacillus subtilis after 12 hrs", "method_in_brief": "as §1"}, "Staphylococcus aureus [3]": {"test_system": "Staphylococcus aureus", "test": "Antibacterial activity against Staphylococcus aureus after 12 hrs relative to vancomycin", "method_in_brief": "(§2)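 Paper disk diffusion: 0.1 mg sample loaded per disk, incubated on bouillon culture medium at 37 °C. Inhibition zone diameter measured after 12 h. Activity expressed relative to a vancomycin standard disk (0.1 mg).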"}, "Bacillus subtilis [4]": {"test_system": "Bacillus subtilis", "test": "Antibacterial activity against Bacillus subtilis after 12 hrs relative to vancomycin", "method_in_brief": "as §2"}}}
{"smiles": "CN[C@H](CC(C)C)C(=O)N[C@H]1C(=O)N[C@@H](CC(N)=O)C(=O)N[C@H]2C(=O)N[C@H]3C(=O)N[C@H](C(=O)N[C@H](C(=O)O)c4cc(O)cc(O)c4-c4cc3ccc4O)[C@H](O)c3ccc(c(Cl)c3)Oc3cc2cc(c3O[C@@H]2O[C@H](CO)[C@@H](O)[C@H](O)[C@H]2O[C@H]2C[C@](C)(N)[C@H](O)[C@H](C)O2)Oc2ccc(cc2Cl)[C@H]1O", "note": "[VANCOMYCIN]", "values": [{"measurement": "inhibition zone (IZ)", "setting": "Staphylococcus aureus [1]", "result": 34.6, "unit": "mm"}, {"measurement": "inhibition zone (IZ)", "setting": "Bacillus subtilis [2]", "result": 26.8, "unit": "mm"}, {"measurement": "Activity", "setting": "Staphylococcus aureus [3]", "result": 1}, {"measurement": "Activity", "setting": "Bacillus subtilis [4]", "result": 1}]}
{"smiles": "CC[C@H]1O[C@@H]2[C@@H](/C=C\\C/C=C\\CCCCC(=O)O)[C@H]1C[C@H]2Cl", "values": [{"measurement": "Activity", "setting": "Staphylococcus aureus [3]", "result": 0.4}, {"measurement": "Activity", "setting": "Bacillus subtilis [4]", "result": 0.43}]}
{"smiles": "CC[C@@H]1OC(=O)CCCCCCC/C=C\\[C@@H]2[C@@H](O)[C@H](I)C[C@H]21", "note": "[EISENIAIODIDE B]", "values": [{"measurement": "Activity", "setting": "Staphylococcus aureus [3]", "result": 0.47}, {"measurement": "Activity", "setting": "Bacillus subtilis [4]", "result": 0.28}]}
{"smiles": "CC[C@@H]1OC(=O)CCCC/C=C\\C/C=C\\[C@@H]2[C@@H](O)[C@H](Cl)C[C@H]21", "note": "[EISENIACHLORIDE A]", "values": [{"measurement": "Activity", "setting": "Staphylococcus aureus [3]", "result": 0.38}, {"measurement": "Activity", "setting": "Bacillus subtilis [4]", "result": 0.36}]}
{"smiles": "CC[C@@H]1OC(=O)CCCC/C=C\\C/C=C\\[C@H]2[C@H]1C[C@@H]1O[C@H]21", "note": "[ECKLONIALACTONE A]", "values": [{"measurement": "Activity", "setting": "Staphylococcus aureus [3]", "result": 0.41}, {"measurement": "Activity", "setting": "Bacillus subtilis [4]", "result": 0.3}]}
{"smiles": "CC[C@H](Cl)[C@@H]1C[C@@H]2O[C@@H]2[C@H]1/C=C\\C/C=C\\CCCCC(=O)O", "note": "[EGREGIACHLORIDE A]", "values": [{"measurement": "Activity", "setting": "Staphylococcus aureus [3]", "result": 0.47}, {"measurement": "Activity", "setting": "Bacillus subtilis [4]", "result": 0.35}]}
{"smiles": "CC[C@@H]1OC(=O)CCCCCCC/C=C\\[C@@H]2[C@@H](O)[C@H](Cl)C[C@H]21", "note": "[EISENIACHLORIDE B]", "values": [{"measurement": "Activity", "setting": "Staphylococcus aureus [3]", "result": 0.53}, {"measurement": "Activity", "setting": "Bacillus subtilis [4]", "result": 0.31}]}
{"smiles": "CC[C@@H]1OC(=O)CCC/C=C\\C/C=C\\C/C=C\\[C@@H]2[C@@H](O)[C@H](Cl)C[C@H]21", "note": "[EISENIACHLORIDE C]", "values": [{"measurement": "Activity", "setting": "Staphylococcus aureus [3]", "result": 0.34}, {"measurement": "Activity", "setting": "Bacillus subtilis [4]", "result": 0.29}]}
